In ChEMBL document CHEMBL2176938, “Virtual screening and optimization yield low-nanomolar inhibitors of the tautomerase activity of Plasmodium falciparum macrophage migration inhibitory factor” (J Med Chem, 2012) one finds Ki and IC50 data, which are given here for 53 molecules.

In general, Ki refers to the equilibrium dissociation constant of an inhibitor or competing ligand from its target. As usually defined, the IC50 is the concentration that gives 50% inhibition.

The first assay concerns the target T1, Macrophage migration inhibitory factor (Homo sapiens, UniProt P14174).
T1 sequence (P14174 whole entry): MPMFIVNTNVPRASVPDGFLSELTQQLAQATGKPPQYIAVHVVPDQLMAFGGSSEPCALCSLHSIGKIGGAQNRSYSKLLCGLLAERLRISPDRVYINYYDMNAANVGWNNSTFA
The assay is described as follows: Inhibition of human MIF.
Conditions: not given; call rule not given here
Take `COc1cccc(Oc2cc(C)nc(N3CCOCC3)c2)c1`: the Ki result was “Not Active”.

The assay is the same for the next values; noted with them: read-out: Ki.
`Cc1cc(Oc2cccc(O)c2)cc(-c2ccccc2)n1`: the Ki is 101 µM.

Consider `COc1ccc(-c2cc(Oc3cc(C)cc(OC)c3)cc(C)n2)cc1`, for which the Ki worked out at 270 µM.

The target of the next assay is T2, Macrophage migration inhibitory factor homologue (Plasmodium falciparum (isolate 3D7), UniProt Q8I5C5).
T2 sequence (Q8I5C5 whole entry): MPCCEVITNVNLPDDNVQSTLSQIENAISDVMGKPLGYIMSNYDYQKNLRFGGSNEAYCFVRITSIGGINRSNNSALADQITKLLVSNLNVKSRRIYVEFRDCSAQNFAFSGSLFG
The assay is described as follows: Inhibition of recombinant Plasmodium falciparum MIF expressed in Escherichia coli BL21 (DE3) assessed as ketonization of enol form of 4-HPP substrate after 10 mins.
Conditions: not given
The method in brief: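 PfMIF (75 nM trimer) in 25 mM potassium phosphate pH 7.4, preincubated 10 min with inhibitor at 1.5, 5 and 10 μM; DMSO vehicle 1% final. Started by adding enol 4-HPP (dissolved in absolute EtOH, stored −20°C) at varied concentrations. Enol-to-keto conversion read as fall in absorbance at 306 nm over 90 s; Ki values derived.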
For `CC1(C)CC(=O)C=C(Nc2ccc(S(N)(=O)=O)cc2)C1`, the Ki entry is listed as “Not Active”.

For `CNC(=O)c1cccc2cccc(Sc3ccccc3C(=O)O)c12`, the Ki result is on record as “Not Active”.

As to `CC(=O)c1ccc(-c2ccc(C(=O)N3CCC(C(N)=O)CC3)o2)cc1`, the Ki result is given as “Not Active”.

Take `O=C(NCc1ccc(F)cc1F)Nc1cnccc1C(F)(F)F`: the Ki entry is “Not Active”.

Consider `CN1C(=O)N[C@@H](c2ccccc2)C2=C1CN(c1cccc(C(=O)O)c1)C2=O`, for which the Ki result was “Not Active”.

`COc1ccc(NC(=O)[C@H]2CCC(C)=C(C)[C@@H]2C(=O)O)c(N2CCOCC2)n1`: the Ki entry is listed as “Not Active”.

As to `Oc1cccc(Oc2ccc(-c3cccc(O)c3)cc2)c1`, the Ki entry is listed as “Not Active”.

Consider `Oc1ccc(-c2ccc(Oc3cccc(O)c3)cc2)cc1`, for which the Ki entry is on record as “Not Active”.

Regarding `Oc1cccc(Oc2ccc(-c3ccc(O)c(O)c3)cc2)c1`, the inhibitory constant (Ki) entry is on record as “Not Active”.

Consider `COc1ccc(-c2ccc(Oc3cccc(OC)c3)cc2)cc1`, for which the Ki result is recorded as “Not Active”.

In the case of `COc1cccc(Oc2ccc(-c3ccc(OC)c(OC)c3)cc2)c1`, the Ki entry is reported as “Not Active”.

For `COc1ccc(-c2ccc(Oc3cccc(OC)c3)cn2)cc1`, the Ki result was “Not Active”.

On to `COc1ccc(Oc2cc(C)nc(-c3ccccc3)n2)cc1`, for which the Ki entry is listed as “Not Active”.

For the molecule `COc1ccc(-c2cc(Oc3cccc(OC)c3)ccn2)cc1`, the Ki result is given as “Not Active”.

As for `Cc1cc(O)cc(Oc2ccnc(-c3ccc(O)cc3)c2)c1`, the Ki result is “Not Active”.

On to `COc1ccc(C(=O)c2oc3ccccc3c2NC(=O)C(C)C)cc1Cl`, for which the Ki entry is “Not Active”.

For `CCc1ccc(CNc2ccc(S(N)(=O)=O)cc2)cc1`, the Ki entry is reported as “Not Active”.

With `CCC[C@H](C(=O)Nc1ccc(F)c(F)c1F)c1ccccc1`, the Ki result is reported as “Not Active”.

Consider `CCc1ccc([C@H]2C[C@H](c3cccc(C)c3)n3ncnc3N2)cc1`, for which the Ki entry is on record as “Not Active”.

Take `O=C(O)c1ccccc1C(=O)N(Cc1cccnc1)Cc1ccc(Cl)cc1Cl`: the Ki result is recorded as “Not Active”.

With `O=C(O)c1ccccc1C(=O)Nc1ncccc1OCc1ccc(Cl)c(Cl)c1`, the Ki result is listed as “Not Active”.

Take `O=C1C(=O)N(CNc2ccc3ccccc3c2)c2ccccc21`: the Ki entry is recorded as “Not Active”.

As for `CC(=O)O[C@@H]1C[C@H]2C(C)(C)C(=O)C=C[C@]2(C)[C@H]2CC[C@@]3(C)[C@H](c4ccoc4)C(=O)[C@H]4O[C@]43[C@@]21C` [EPOXYAZADIRADIONE], the IC50 was determined as 10 µM.

Still in this assay, the particulars now being: read-out: Ki.
For the molecule `NS(=O)(=O)c1ccc(NC2=CC(=O)C(=O)c3ccccc32)cc1`, the Ki came to 99 µM.

Regarding `Oc1cccc(Oc2c(F)c(F)nc(N3CCOCC3)c2F)c1`, the Ki was determined as 8.6 µM.

As to `Oc1cccc(Oc2c(F)c(N3CCOCC3)nc(F)c2Cl)c1`, the Ki was 15.5 µM.

With `Oc1cccc(Oc2c(F)c(F)nc(N3CCCCC3)c2F)c1`, the Ki worked out at 28.6 µM.

For the molecule `Cc1cc(Oc2cccc(O)c2)nc(-c2ccccc2)n1`, the Ki is 19.3 µM.

Take `COc1ccc(-c2nnc3ccc(Oc4cccc(O)c4)nn23)cc1`: the Ki was found to be 122 µM.

As for `Oc1cccc(Oc2ccnc(N3CCOCC3)c2)c1`, the Ki turned out to be 43.4 µM.

As for `COc1cccc(Oc2ccnc(N3CCOCC3)c2)c1`, the Ki is 22.9 µM.

Regarding `Oc1cccc(Oc2ccc(-c3cccc(O)c3)nc2)c1`, the Ki is 6.9 µM.

In the case of `Oc1ccc(-c2ccc(Oc3cccc(O)c3)cn2)cc1`, the Ki was found to be 67.6 µM.

In the case of `COc1cccc(Oc2ccc(-c3cccc(OC)c3)nc2)c1`, the Ki is 57.2 µM.

`N#Cc1cccc(Oc2ccc(-c3cccc(O)c3)nc2)c1`: the Ki turned out to be 0.37 µM.

Consider `COc1cc(OC)cc(Oc2ccnc(N3CCOCC3)c2)c1`, for which the Ki amounted to 122 µM.

On to `COc1cc(C)cc(Oc2ccnc(N3CCOCC3)c2)c1`, for which the Ki is 5.6 µM.

With `COc1cc(Cl)cc(Oc2ccnc(N3CCOCC3)c2)c1`, the Ki stood at 2.6 µM.

On to `CCOc1cccc(Oc2ccnc(N3CCOCC3)c2)c1`, for which the Ki is 6.9 µM.

Regarding `CCOc1cccc(Oc2cc(C)nc(N3CCOCC3)c2)c1`, the Ki was 7.2 µM.

For `COc1cc(C)cc(Oc2cc(C)nc(N3CCOCC3)c2)c1`, the Ki stood at 1.2 µM.

Regarding `Cc1cc(Oc2cccc(C#N)c2)cc(N2CCOCC2)n1`, the Ki amounted to 11.3 µM.

Regarding `COc1cccc(Oc2cc(C)nc(N3CCOCC3)c2)c1`, the Ki was determined as 0.043 µM.

In the case of `COc1cccc(Oc2cc(C)nc(-c3ccccc3)n2)c1`, the Ki worked out at 5.5 µM.

Regarding `Cc1cc(Oc2ccc(O)cc2)nc(-c2ccccc2)n1`, the Ki worked out at 93.3 µM.

As for `Cc1cc(Oc2cccc(C#N)c2)nc(-c2ccccc2)n1`, the Ki was 1.6 µM.

Consider `Cc1cc(Oc2cccc(O)c2)cc(-c2ccccc2)n1`, for which the Ki worked out at 0.039 µM.

For `COc1cccc(Oc2cc(C)nc(-c3ccccc3)c2)c1`, the Ki came to 7.7 µM.

In the case of `Oc1ccc(-c2cc(Oc3cccc(O)c3)ccn2)cc1`, the Ki amounted to 3 µM.

As for `COc1ccc(-c2cc(Oc3cc(C)cc(OC)c3)ccn2)cc1`, the Ki was determined as 0.37 µM.

With `COc1ccc(-c2cc(Oc3cc(C)cc(OC)c3)cc(C)n2)cc1`, the Ki worked out at 0.038 µM.

As to `O=C1N=C(Nc2cccc(O)c2)S/C1=C\c1cccc(O)c1`, the Ki stood at 20.6 µM.

For the molecule `NC(=O)CSC1=Nc2ccccc2C2=N[C@H](Cc3c[nH]c4ccccc34)C(=O)N12`, the Ki came out at 25.4 µM.
